From paper PMC8851455 (ACS Omega, 2022)

What was measured:
chicken fetal liver = test: TBARs level; assay type: in vivo
MCF-7 cells = test: MCF-7 cell proliferation assay; assay type: cell-based, human
Procedure, shortened: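 MCF-7 cells exposed to test compound or E2 at six concentrations from 10–12 to 10–7 M in EA-free medium. Proliferation read as MTT product absorbance at 570 nm. Three independent trials, each in triplicate. % RME2 = 100 × (OD test − OD VC)/(max OD E2 − OD VC). EC50 from curve fitting. EEF = EC50 of E2/EC50 of sample. One-way ANOVA with Dunnett's test versus E2 at each concentration.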

S. typhimurium TA100 = test: Ames test, strain TA100; assay type: cell-based, Salmonella typhimurium
zebrafish embryos = details: at 1–50 μM; cited from earlier work
ERβ = details: cited from earlier work
Swiss mice = details: 100 and 200 mg/kg; cited from earlier work
chicken embryo = test: Chicken embryonic assay; assay type: in vivo; details: for malformation rate / mortality rate / number of dead chicken embryo / number of malformation chicken embryo / weights: embryo / weights: heart / weights: liver: egg injection, day 18
[1] = test system: S. typhimurium tester strains (TA98, TA100, and TA102); test: Ames test, overall over three strains; assay type: cell-based, Salmonella typhimurium; details: 5 × 10^–5 to 50 pmol/plate, with or without S9
S. typhimurium TA98 = test: Ames test, strain TA98; assay type: cell-based, Salmonella typhimurium
[2] = TA100 +S9, 5 × 10^–2 pmol/plate
[3] = TA100 +S9, 5 × 10^–3 pmol/plate
[4] = TA100 +S9, 5 × 10^–4 pmol/plate
[5] = TA100 +S9, 5 × 10^–5 pmol/plate
[6] = TA100 -S9, 5 × 10^–2 pmol/plate
[7] = TA100 -S9, 5 × 10^–3 pmol/plate
[8] = TA100 -S9, 5 × 10^–4 pmol/plate
[9] = TA100 -S9, 5 × 10^–5 pmol/plate
[10] = higher dose (0.5 mM: 450–500 μg/kg; E2 0.1 mM: 91 μg/kg)
[11] = lower dose (0.05 mM: 45–50 μg/kg; E2 0.01 mM: 9.1 μg/kg)

O=c1cc(-c2ccc(O)cc2)oc2cc(O)cc(O)c12 [apigenin]
TBARs value (chicken fetal liver; higher dose (0.5 mM: 450–500 μg/kg)): 112.31 nmol/g
TBARs value (chicken fetal liver; lower dose (0.05 mM: 45–50 μg/kg)): 103.73 nmol/g
EEF (estradiol equivalent factor) (MCF-7 cells; EC50 of E2 divided by that of the test compound): 0.16
EC50 (MCF-7 cells; Homo sapiens, MCF7): 0.062 nM
max % RME2 (MCF-7 cells; highest % RME2 (relative maximum % E2) in test range 10^–12–10^–7 M): 27%
MI (S. typhimurium TA100; TA100 +S9, 0.5 pmol/plate): 1.4
number of revertants/plate (M ± SD) (S. typhimurium TA100; TA100 +S9, 0.5 pmol/plate): 415 ± 4 revertants/plate
MI (S. typhimurium TA100; TA100 +S9, 5 pmol/plate): 1.3
number of revertants/plate (M ± SD) (S. typhimurium TA100; TA100 +S9, 5 pmol/plate): 390 ± 4 revertants/plate
MI (S. typhimurium TA100; TA100 +S9, 50 pmol/plate): 1.3
number of revertants/plate (M ± SD) (S. typhimurium TA100; TA100 +S9, 50 pmol/plate): 400 ± 2 revertants/plate
MI (S. typhimurium TA100; [2]): 1.2
number of revertants/plate (M ± SD) (S. typhimurium TA100; [2]): 377 ± 15 revertants/plate
MI (S. typhimurium TA100; [3]): 1.1
number of revertants/plate (M ± SD) (S. typhimurium TA100; [3]): 349 ± 10 revertants/plate
MI (S. typhimurium TA100; [4]): 1.1
number of revertants/plate (M ± SD) (S. typhimurium TA100; [4]): 342 ± 14 revertants/plate
MI (S. typhimurium TA100; [5]): 1.2
number of revertants/plate (M ± SD) (S. typhimurium TA100; [5]): 358 ± 6 revertants/plate
MI (S. typhimurium TA100; TA100 -S9, 0.5 pmol/plate): 1.0
number of revertants/plate (M ± SD) (S. typhimurium TA100; TA100 -S9, 0.5 pmol/plate): 94 ± 4 revertants/plate
MI (S. typhimurium TA100; TA100 -S9, 5 pmol/plate): 1.0
number of revertants/plate (M ± SD) (S. typhimurium TA100; TA100 -S9, 5 pmol/plate): 96 ± 4 revertants/plate
MI (S. typhimurium TA100; TA100 -S9, 50 pmol/plate): 1.0
number of revertants/plate (M ± SD) (S. typhimurium TA100; TA100 -S9, 50 pmol/plate): 96 ± 8 revertants/plate
MI (S. typhimurium TA100; [6]): 0.9
number of revertants/plate (M ± SD) (S. typhimurium TA100; [6]): 85 ± 6 revertants/plate
MI (S. typhimurium TA100; [7]): 0.8
number of revertants/plate (M ± SD) (S. typhimurium TA100; [7]): 75 ± 13 revertants/plate
MI (S. typhimurium TA100; [8]): 0.9
number of revertants/plate (M ± SD) (S. typhimurium TA100; [8]): 83 ± 6 revertants/plate
MI (S. typhimurium TA100; [9]): 0.9
number of revertants/plate (M ± SD) (S. typhimurium TA100; [9]): 87 ± 6 revertants/plate
developmental toxicity in zebrafish model (zebrafish embryos): showing developmental toxicity
binding affinity for ERβ (ERβ): 6%
hepatotoxicity (Swiss mice): led to hepatotoxicity
malformation rate (chicken embryo; [10]): 0.0%
mortality rate (chicken embryo; [10]): 10.0%
number of dead chicken embryo (chicken embryo; [10]): 1
number of malformation chicken embryo (chicken embryo; [10]): 0
weights: embryo (chicken embryo; [10]): 21.49 ± 1.44 g
weights: heart (chicken embryo; [10]): 0.17 ± 0.02 g
weights: liver (chicken embryo; [10]): 0.41 ± 0.02 g
fetal liver weight, lower compared with the VC (chicken embryo; higher-dose treatment): ~20%
malformation rate (chicken embryo; [11]): 11.11%
mortality rate (chicken embryo; [11]): 10.0%
number of dead chicken embryo (chicken embryo; [11]): 1
number of malformation chicken embryo (chicken embryo; [11]): 1
weights: embryo (chicken embryo; [11]): 24.29 ± 0.03 g
weights: heart (chicken embryo; [11]): 0.18 ± 0.02 g
weights: liver (chicken embryo; [11]): 0.44 ± 0.02 g
Ames test outcome (signs of mutagenicity) [1]: signs of mutagenicity
MI (S. typhimurium TA98; TA98 +S9, 0.5 pmol/plate): 1.1
number of revertants/plate (M ± SD) (S. typhimurium TA98; TA98 +S9, 0.5 pmol/plate): 85 ± 6 revertants/plate
MI (S. typhimurium TA98; TA98 +S9, 5 pmol/plate): 1.1
number of revertants/plate (M ± SD) (S. typhimurium TA98; TA98 +S9, 5 pmol/plate): 80 ± 10 revertants/plate
MI (S. typhimurium TA98; TA98 +S9, 50 pmol/plate): 1.0
number of revertants/plate (M ± SD) (S. typhimurium TA98; TA98 +S9, 50 pmol/plate): 75 ± 20 revertants/plate
MI (S. typhimurium TA98; TA98 +S9, 5 × 10^–2 pmol/plate): 1.2
number of revertants/plate (M ± SD) (S. typhimurium TA98; TA98 +S9, 5 × 10^–2 pmol/plate): 87 ± 6 revertants/plate
MI (S. typhimurium TA98; TA98 +S9, 5 × 10^–3 pmol/plate): 1.1
number of revertants/plate (M ± SD) (S. typhimurium TA98; TA98 +S9, 5 × 10^–3 pmol/plate): 80 ± 18 revertants/plate
MI (S. typhimurium TA98; TA98 +S9, 5 × 10^–4 pmol/plate): 1.1
number of revertants/plate (M ± SD) (S. typhimurium TA98; TA98 +S9, 5 × 10^–4 pmol/plate): 83 ± 9 revertants/plate
MI (S. typhimurium TA98; TA98 +S9, 5 × 10^–5 pmol/plate): 0.9
number of revertants/plate (M ± SD) (S. typhimurium TA98; TA98 +S9, 5 × 10^–5 pmol/plate): 68 ± 2 revertants/plate
MI (S. typhimurium TA98; TA98 -S9, 0.5 pmol/plate): 0.9
number of revertants/plate (M ± SD) (S. typhimurium TA98; TA98 -S9, 0.5 pmol/plate): 9 ± 1 revertants/plate
MI (S. typhimurium TA98; TA98 -S9, 5 pmol/plate): 1.3
number of revertants/plate (M ± SD) (S. typhimurium TA98; TA98 -S9, 5 pmol/plate): 13 ± 1 revertants/plate
MI (S. typhimurium TA98; TA98 -S9, 50 pmol/plate): 1.1
number of revertants/plate (M ± SD) (S. typhimurium TA98; TA98 -S9, 50 pmol/plate): 11 ± 4 revertants/plate
MI (S. typhimurium TA98; TA98 -S9, 5 × 10^–2 pmol/plate): 1.0
number of revertants/plate (M ± SD) (S. typhimurium TA98; TA98 -S9, 5 × 10^–2 pmol/plate): 10 ± 4 revertants/plate
MI (S. typhimurium TA98; TA98 -S9, 5 × 10^–3 pmol/plate): 1.0
number of revertants/plate (M ± SD) (S. typhimurium TA98; TA98 -S9, 5 × 10^–3 pmol/plate): 10 ± 3 revertants/plate
MI (S. typhimurium TA98; TA98 -S9, 5 × 10^–4 pmol/plate): 0.7
number of revertants/plate (M ± SD) (S. typhimurium TA98; TA98 -S9, 5 × 10^–4 pmol/plate): 7 ± 3 revertants/plate
MI (S. typhimurium TA98; TA98 -S9, 5 × 10^–5 pmol/plate): 1.0
number of revertants/plate (M ± SD) (S. typhimurium TA98; TA98 -S9, 5 × 10^–5 pmol/plate): 10 ± 3 revertants/plate
